# Results from PMC11871391 (Journal of Diabetes Investigation, 2024).
# Assays:
# [1] = format: in vivo, human; settings: weekly dosing interval at steady state, Japanese T1D
# Summary of the method: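 Japanese adults (20–64 y) with T1D got subcutaneous thigh doses once weekly around 20:00 for 8 weeks. The constant weekly dose was seven times the run-in daily glargine U100 dose, with glargine top-up in weeks 1–2. Blood was sampled from the first dose to 35 days after the last. Total serum drug (albumin-bound plus unbound) was measured by validated specific immunoassay. AUC was by linear trapezoid over 0–168 h; t½ was log(2)/λz by linear regression.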
# insulin receptor = settings: cited from earlier work
# [2] = system: Japanese individuals with type 1 diabetes; experiment: Safety evaluation during treatment periods; format: in vivo, human; settings: Japanese T1D; for rate of nocturnal Level 2 hypoglycemia / rate of overall Level 2 hypoglycemia (plasma glucose <3.0 mmol/L): glucose clamps excluded; for rate of overall Level 2 hypoglycemia (plasma glucose <3.0 mmol/L): from SMPG
# Summary of the method: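 Randomized crossover in Japanese adults with T1D: once-weekly test insulin for 8 weeks and once-daily glargine U100 for 14 days, both with bolus aspart. Safety covered AEs, vital signs, ECG, physical exam and laboratory tests, with clinically significant findings recorded as AEs. Hypoglycemia (Level 2, <3.0 mmol/L; Level 3, severe) and hyperglycemia (>16.7 mmol/L) were identified from SMPG. Events were expressed per patient-year of exposure and summarized descriptively.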
# [3] = White individuals; cited from earlier work
# [4] = system: Japanese individuals with type 1 diabetes; format: in vivo, human; settings: weekly dosing interval at steady state, Japanese T1D
# Summary of the method: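 Steady-state clamps (target 6.7 mmol/L) ran 24–48 h and 150–168 h after the final weekly dose. Before the clamp, glucose had to stay within ±20% from 60 to 30 min prior, within ±10% in the last 30 min, and fluctuate ≤0.3 mmol/L in the final 10 min. GIR was Loess-smoothed (factor 0.25). A per-participant PK/PD model simulated the daily effect across the full week.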
# individuals with T1D = settings: trials with degludec in T1D; cited from earlier work
Substance,day of maximum exposure [1],affinity for the insulin receptor (insulin receptor),rate of hyperglycemia (plasma glucose >16.7 mmol/L) [2],severe (Level 3) hypoglycemic episodes [2],rate of nocturnal Level 2 hypoglycemia [2],rate of overall Level 2 hypoglycemia (plasma glucose <3.0 mmol/L) [2],half-life [3],day of maximum glucose-lowering effect [4],rate of clinically significant or severe hypoglycemia previously reported (individuals with T1D)
insulin icodec,Day 1,low affinity,33.6 episodes per PYE,no severe (Level 3) hypoglycemic episodes,7.8 episodes per PYE,37.3 episodes per PYE,approximately 1 week,Day 2,
insulin degludec,,,,,,,,,42.5–88.3 episodes per PYE
insulin glargine U100 [reference compound],,,36.5 episodes per PYE,no severe (Level 3) hypoglycemic episodes,9.4 episodes per PYE,30.6 episodes per PYE,,,
